The values that follow come from the EternaBench riboswitch data.

As a reminder, the apparent Kd is the concentration giving half-maximal binding under the conditions of the assay.

The test system of this data set is MS2 coat protein. As to the kind of experiment: apparent Kd, MS2 coat protein; higher = weaker binding; RNA-MaP array. An outline of the steps: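 Fluorescently labeled MS2 coat protein, from 1.5 nM to 3 μM, was incubated at room temperature with designed RNAs transcribed on an Illumina sequencing chip from sequenced DNA templates. Times ran from 0.8–1.5 h at the lowest concentrations to 10–20 min at the highest, in Tris-HCl pH 7.5 buffer with KCl, MgCl2, BSA, DTT, tRNA and Tween20, with or without input ligand. Each apparent Kd is the median of per-cluster binding-curve fits, and designs with fewer than 10 measured clusters were excluded.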

The mark [1] stands for this setting: designed as: OFF switch for flavin mononucleotide, no ligand.
Where [2] appears, read: ligand present: flavin mononucleotide, designed as: OFF switch for flavin mononucleotide.
[3] abbreviates: designed as: ON switch for flavin mononucleotide, no ligand.
[4] abbreviates: ligand present: flavin mononucleotide, designed as: ON switch for flavin mononucleotide.
Where [5] appears, read: designed as: ON switch for theophylline, no ligand.
Where [6] appears, read: ligand present: theophylline, designed as: ON switch for theophylline.

As for “GAUUCACAUGAGGAUCACCCAUGUCAGGAUAUGACUUGAGCUGUCUCCGAUCGAGCCAUCAGAAGGGACUGGAA”, the “apparent Kd” value is, setting by setting: under setting [1], 30 nM; under setting [2], 27.8 nM.
As for “GAUGAGUUUAAGGAUAUGGUGCGUUGCUUCUUACCAGAAGGUAAAACAUGAGGAUCACCCAUGUGACGGGUGCC”, the “apparent Kd” value reads like this: under setting [1], 177 nM; under setting [2], 103 nM.
For the sequence “AUCAUGUUAGGAUAUACAAUGUAACGAUCAUUCUUGUAUGCGUAGAAGGAACAUGAGGAUCACCCAUGUGGAAG”, the “apparent Kd” value is 43 nM under setting [1] and 46.8 nM under setting [2].
The corresponding values for “ACGAUGAUAGAAGGAUAUAGGCCGAACAUGAGGGACAUGAGGAUCACCCAUGUGACAGUCGGACCCUAGAAGGUCUCGAUACUC” are 21.2 nM and 15.1 nM.
For the sequence “CUCACCUCGUGGAAGGAUAUACACUUUAGCACAUGAGGAUCACCCAUGUCCGCCGCAAAUCCUAGGUAGAAGGUCCGCAACAUUCG”, the “apparent Kd” value reads like this: under setting [3], 23.5 nM; under setting [4], 18 nM.
With “GGAUCACAUGAGGAUCACCCAUGUCAGGAUAUUAUGCCCUCCCAGUUGCUGAGACAUUUAAGAAGGGACGUGUA”, the “apparent Kd” value was found to be 13.5 nM under setting [1] and 14.3 nM under setting [2].
Take “CGGUGAUAUGAAGGAUAUGCACAUGAGGAUCACCCAUGUAACCACUAGAACAAAACGUAGUAACCGCAGAAGGUCAGCAGUAGU”: the “apparent Kd” value runs as follows: under setting [3], 23.6 nM; under setting [4], 14.5 nM.
In the case of “CAAUGGGAACCAUAUGUUUACAUGAGGAUCACCCAUGUUACAUAGGAUAUCUCGGUUGGGUUCGUAGAGAAGGAUGUAGAGUAG”, the “apparent Kd” value by setting is: under setting [1], 5.28 nM; under setting [2], 5.3 nM.
“CUACAUGAGGAUCACCCAUGUGCCUCUGGUCAGGGUCACUACGAGGAUAUAAUAGUUUAGACGAGUUAGAAGGCGUAUGAGUUA”: the “apparent Kd” value is, setting by setting: under setting [1], 111 nM; under setting [2], 77.4 nM.
Consider “CAUCAUGGGCUUGGACAAAUUGUGCUUGAUACCAGAAAUCACCGGUUCCCUUGGCAGCAACCCACAUGAGGAUCACCCAUGUGGA”, for which the “apparent Kd” value turned out to be 20.6 nM (designed as: OFF switch for theophylline, no ligand) and 31.2 nM (ligand present: theophylline, designed as: OFF switch for theophylline).
“CUCGGAAACGGAGGAUAUAGCUGAAGAGGAUUACUAGAAGGCCGAGACAUGAGGAUCACCCAUGUUUUCUCAAGUCGCAGUUUA”: the “apparent Kd” value under setting [1] turned out to be 7.93 nM and the “apparent Kd” value under setting [2] is 9.48 nM.
In the case of “AAUAAGUUAGGAUAUUCAGGAGCAGCGCAAUGGUACGAGUCGAAGAAGGAACAUGAGGAUCACCCAUGUGAACC”, the “apparent Kd” value is, setting by setting: under setting [1], 11.2 nM; under setting [2], 11.5 nM.
The corresponding values for “UGGGCGGAAGGAUAUACAUGAGGAUCACCCAUGUGUCUUUUGCUGAUGGGUGCAUAGUGUAGAAGGUCCAGUGU” are 93.7 nM and 38.8 nM.
Consider “UCCUUGGAGUCAGGAUAUGUCGACAACGGAAUGACAGAAGGGACUUGGCAGCUUAAUUCUUCAGUACAUGAGGAUCACCCAUGU”, for which the “apparent Kd” value is, setting by setting: under setting [1], 9.35 nM; under setting [2], 9.19 nM.
For the sequence “AGUGGGUUUCAGGAUAUAAUAUUAUCAACCAUAUUAGAAGGGAAUACAUGAGGAUCACCCAUGUUGAGUAUACG”, the “apparent Kd” value was 11.7 nM under setting [1] and 9.38 nM under setting [2].
“GAACAACAUGAGGAUCACCCAUGUCAGGAUACCAGUCGAAAGUCAGACCCUUGGCAGCCUAUCACUCAGCAAAUAGAUAGUACAA”: the “apparent Kd” value came out at 15.2 nM under setting [5] and 13.7 nM under setting [6].
On to “GAACUUCGAGUCAGGAUAUGUACAUCAAAACCAAAACAGAAGGGACAUGAGGAUCACCCAUGUGAGCUAGGAUU”, for which the “apparent Kd” value under setting [1] is 14.3 nM and the “apparent Kd” value under setting [2] was 14.4 nM.
With “CUCGAAUUAUCAGGAUAUCCACAAUUCGAAGAAGGAGAAGGGAUGGCAGGGCUAACAUGGAACAUGAGGAUCACCCAUGUGCAA”, the “apparent Kd” value worked out at 11.2 nM under setting [3] and 9.94 nM under setting [4].
The matching figures for “GACGGACAUGAGGAUCACCCAUGUUCUGGCAGCGUAGGAUAUGAAGGGAUGAUUGUACGUUCAGAAGGACGACCUG”: 10.3 nM and 7.53 nM.
With “CUUUGACGUGAGAAGGUGCAGGGAAUACACAAGCAAGGAUAUCAUGCACAUGAGGAUCACCCAUGUCCUGUAACGUUUGGUGAC”, the “apparent Kd” value came to 437 nM under setting [1] and 302 nM under setting [2].
“GCGCUAUUUAUUGAUACCAGAUACAGGAAUCACAUGAGGAUCACCCAUGUGGAAUGAAGGAUCCCUUGGCAGCAAUAGUCAAAAU”: the “apparent Kd” value under setting [5] worked out at 17.8 nM and the “apparent Kd” value under setting [6] came to 10.8 nM.
Consider “UGCACCGCAGGAUAUACAAUGGAGGACGUUGUGAAUCAUAGACAUGAGGAUCACCCAUGUAGAAGGGCGUAUAA”, for which the “apparent Kd” value was determined as 34 nM under setting [1] and 78.5 nM under setting [2].
On to “GCGUGACAUGAGGAUCACCCAUGUGGCCUCGGGCUAGGAUAUGCUGAUAUACUCACCACCGCAGAAGGAGCUUCAC”, for which the “apparent Kd” value reads like this: under setting [3], 142 nM; under setting [4], 131 nM.
